Data as given in ChEMBL document CHEMBL1821616, “New insights into the structural requirements for pro-apoptotic agents based on 2,4-diaminoquinazoline, 2,4-diaminopyrido[2,3-d]pyrimidine and 2,4-diaminopyrimidine derivatives” (Eur J Med Chem, 2011).
The source made the active and inactive calls. The calls are words filed in the database; no cut-off is given here.

Tests used:
T-24 [1] = assay: Cytotoxicity against human T24 cells after 72 hrs by neutral red dye assay; assay type: functional, cell-based; conditions: T-24, 72 h
Method in brief: (§1)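 Human tumour cells were grown as monolayers with 10% FBS and penicillin/streptomycin at 37 °C in 5% CO2 (HT-29 and T-24 in McCoy's, MDA-MB-231 in Leibovitz). They were exposed to compound in DMSO (≤0.5% v/v final) at screening concentrations of 20 and 100 μM for 72 h and read by neutral red uptake. Survival is relative to cells given DMSO only, in triplicate.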

HT-29 [2] = assay: Cytotoxicity against human HT-29 cells after 72 hrs by neutral red dye assay; assay type: functional, cell-based; conditions: HT-29, 72 h; method in brief: as §1
MDA-MB-231 [3] = assay: Cytotoxicity against human MDA-MB-231 cells after 72 hrs by neutral red dye assay; assay type: functional, cell-based; conditions: MDA-MB-231, 72 h; method in brief: as §1
T-24 [4] = assay: Induction of apoptosis in human T24 cells assessed as DNA fragmentation after 48 hrs by ELISA relative to control; assay type: functional
Method in brief: (§2)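 DNA fragmentation was measured with the Cell Death Detection ELISA Plus kit after treatment of cultured tumour cells. The signal is expressed relative to untreated control cultures, which are set to 1.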

HT-29 [5] = assay: Induction of apoptosis in human HT-29 cells assessed as DNA fragmentation after 48 hrs by ELISA relative to control; assay type: functional; method in brief: as §2
MDA-MB-231 [6] = assay: Induction of apoptosis in human MDA-MB-231 cells assessed as DNA fragmentation after 24 hrs by ELISA relative to control; assay type: functional; method in brief: as §2
T-24 [7] = assay: Induction of apoptosis in human T24 cells assessed as caspase3 activation at IC50 after 48 hrs by FACS analysis relative to control; assay type: functional
Method in brief: (§3)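 Active caspase-3 was detected by flow cytometry with a FITC anti-active-caspase-3 antibody kit, with readings at 14, 24 and 48 h. Treated cells were compared with untreated control cells. Results are scored as (+) for an increase of about 50% and (++) for a larger rise.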

HT-29 [8] = assay: Induction of apoptosis in human HT-29 cells assessed as caspase3 activation at IC50 after 48 hrs by FACS analysis relative to control; assay type: functional; method in brief: as §3
[9] = Cytotoxicity against human CRL8799 cells assessed as cell survival at 20 to 100 uM after 72 hrs by neutral red dye assay; assay type: cell-based; conditions: read-out: Survival
Method in brief: (§4)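 The non-tumoral lines were grown with 10% FBS plus penicillin/streptomycin, as monolayers at 37 °C in 5% CO2: CRL-8799 in MEG medium and CRL-11233 in BEGM. Compounds in DMSO (≤0.5% v/v final) were applied for 72 h. Survival was read by neutral red uptake against 0.5% DMSO solvent-treated controls, as the mean of triplicates.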

[10] = Cytotoxicity against human CRL11233 cells assessed as cell survival at 20 to 100 uM after 72 hrs by neutral red dye assay; assay type: cell-based; conditions: read-out: Survival; method in brief: as §4
T-24 [11] = assay: Cytotoxicity against human T24 cells assessed as cell survival at 100 uM after 72 hrs by neutral red dye assay; assay type: functional; conditions: T-24, 72 h, read-out: Survival
Method in brief: (§5)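 HT-29 and T-24 cells were grown in McCoy's medium and MDA-MB-231 in Leibovitz, each with 10% FBS plus penicillin/streptomycin, as monolayers at 37 °C in 5% CO2. Compounds in DMSO (≤0.5% v/v final) were applied for 72 h. Survival was read by neutral red uptake against 0.5% DMSO-treated cells, as the mean of triplicates.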

HT-29 [12] = assay: Cytotoxicity against human HT-29 cells assessed as cell survival at 100 uM after 72 hrs by neutral red dye assay; assay type: functional; conditions: HT-29, 72 h, read-out: Survival; method in brief: as §5
MDA-MB-231 [13] = assay: Cytotoxicity against human MDA-MB-231 cells assessed as cell survival at 100 uM after 72 hrs by neutral red dye assay; assay type: functional; conditions: MDA-MB-231, 72 h, read-out: Survival; method in brief: as §5
T-24 [14] = assay: Cytotoxicity against human T24 cells after 48 hrs by neutral red dye assay; assay type: functional, cell-based
HT-29 [15] = assay: Cytotoxicity against human HT-29 cells after 48 hrs by neutral red dye assay; assay type: functional, cell-based
MDA-MB-231 [16] = assay: Cytotoxicity against human MDA-MB-231 cells after 48 hrs by neutral red dye assay; assay type: functional, cell-based

Compound | IC50 (T-24 [1]) | IC50 (HT-29 [2]) | IC50 (MDA-MB-231 [3]) | Activity (T-24 [4]) | Activity (HT-29 [5]) | Activity (MDA-MB-231 [6]) | Activity (T-24 [7]) | Activity (HT-29 [8]) | viability at 72 h, up to 100 µM [9] | viability at 72 h, up to 100 µM [10] | viability at 100 µM (T-24 [11]) | viability at 100 µM (HT-29 [12]) | viability at 100 µM (MDA-MB-231 [13]) | IC50 (T-24 [14]) | IC50 (HT-29 [15]) | IC50 (MDA-MB-231 [16]) | fold change (FC) (T-24 [4]) | fold change (FC) (HT-29 [5]) | fold change (FC) (MDA-MB-231 [6])
c1ccc(CCCNc2nc(NCCCc3ccccc3)c3ccccc3n2)cc1 | 3.45 µM | 2.2 µM | 4.18 µM | inactive | inactive | inactive | 75% | 75% | 87% | 2% | < 45% | < 45% | < 45% | – | – | – | – | – | –
CC(C)Sc1nc(NCCCO)c2cccnc2n1 | – | – | – | – | inactive | inactive | – | – | – | – | – | – | – | Not Active | Not Active | Not Active | – | – | –
CCSc1nc(NCCCCO)c2cccnc2n1 | – | – | – | – | – | – | – | – | – | – | – | – | – | Not Active | Not Active | Not Active | – | – | –
CCCCCCNc1nc(SCCCC)nc2ncccc12 | 4.5 µM | 2.8 µM | 1.2 µM | – | – | – | 75% | 75% | 95% | 99% | < 45% | < 45% | < 45% | – | – | – | 4.3 | 6.4 | 9.3
CCCCCSc1nc(NCCCC)c2cccnc2n1 | – | – | – | – | – | – | – | – | – | – | – | – | – | Not Active | Not Active | Not Active | – | – | –
c1ccc(CCNc2nc(NCCc3ccccc3)c3cccnc3n2)cc1 | 8.1 µM | 2.5 µM | 1.2 µM | – | – | inactive | 75% | 50% | 0% | 0% | < 45% | < 45% | < 45% | – | – | – | 1.2 | 9.2 | –
CCCCCNc1nc(SC(C)C)nc2ncccc12 | 7.9 µM | 25.2 µM | 5.6 µM | – | – | – | 50% | 75% | 100% | 66% | < 45% | < 45% | < 45% | – | – | – | 1.7 | 4.2 | 2.2
CCSc1nc(NCCCO)c2cccnc2n1 | – | – | – | – | – | – | – | – | – | – | – | – | – | Not Active | Not Active | Not Active | – | – | –
Brc1ccc(CCNc2nc(NCCc3ccc(Br)cc3)c3ccccc3n2)cc1 | 3.32 µM | 3.47 µM | 10.4 µM | inactive | inactive | inactive | 50% | 50% | 11% | 1% | < 45% | < 45% | < 45% | – | – | – | – | – | –
OCCCNc1nc(NCCCO)c2cccnc2n1 | – | – | – | – | – | – | – | – | – | – | – | – | – | Not Active | Not Active | Not Active | – | – | –
c1ccc(CCNc2nc(NCCc3ccccn3)c3cccnc3n2)nc1 | – | – | – | – | – | – | – | – | – | – | – | – | – | Not Active | Not Active | Not Active | – | – | –
c1ccc(CNc2nc(NCc3ccccc3)c3ccccc3n2)cc1 | 5.96 µM | 4.72 µM | 1.79 µM | inactive | – | inactive | 75% | – | 89% | 100% | < 45% | < 45% | < 45% | – | – | – | – | 3.6 | –
CCCCCNc1nc(NCCCCC)c2ccccc2n1 | 5.25 µM | 3.57 µM | 3.13 µM | – | – | – | 50% | – | 4% | 5% | < 45% | < 45% | < 45% | – | – | – | 1.8 | 1.7 | 2.5
CCCCCCCNc1nc(SCC)nc2ncccc12 | 5.3 µM | 19.9 µM | 2.6 µM | inactive | – | – | 75% | – | 93% | 100% | < 45% | < 45% | < 45% | – | – | – | – | 2.4 | 2.7
c1ccc(CCCCNc2ccnc(NCCCCc3ccccc3)n2)cc1 | – | – | – | – | – | – | – | – | – | – | – | – | – | Not Active | Not Active | Not Active | – | – | –
OCCCCNc1nc(NCCCCO)c2cccnc2n1 | – | – | – | – | – | – | – | – | – | – | – | – | – | Not Active | Not Active | Not Active | – | – | –
CCCCCNc1nc(SCCCCC)nc2ncccc12 | – | – | – | – | inactive | – | – | – | – | – | – | – | – | Not Active | Not Active | Not Active | – | – | –
c1ccc(CCCCNc2nc(NCCCCc3ccccc3)c3ccccc3n2)cc1 | 11.9 µM | 3.78 µM | 1.22 µM | inactive | – | inactive | 75% | – | 6% | 11% | < 45% | < 45% | < 45% | – | – | – | – | 2 | –
CCCCCNc1nc(SCC)nc2ncccc12 | 4.3 µM | 5.1 µM | 1.3 µM | – | – | – | 75% | 50% | 88% | 100% | < 45% | < 45% | < 45% | – | – | – | 3.6 | 5 | 6.6
CCSc1nc(NCCCCCO)c2cccnc2n1 | – | – | – | – | – | – | – | – | – | – | – | – | – | Not Active | Not Active | Not Active | – | – | –
